Converted amounts (≈) assume the structure as drawn.
How the values were obtained:
[1] = tested on: Staphylococcus aureus; experiment: Antimicrobial activity against antibiotic-resistant Staphylococcus aureus BM-2312 assessed as bacterial growth inhibitions by CLSI protocol based microdilution method; format: functional
[2] = tested on: Staphylococcus aureus; experiment: Antimicrobial activity against methicillin-resistant Staphylococcus aureus ATCC 33592 assessed as bacterial growth inhibitions by CLSI protocol based microdilution method; format: functional
[3] = tested on: Staphylococcus aureus; experiment: Antimicrobial activity against methicillin-resistant Staphylococcus aureus ATCC 700699 assessed as bacterial growth inhibitions by CLSI protocol based microdilution method; format: functional
[4] = tested on: Enterococcus faecium; experiment: Antimicrobial activity against vancomycin-resistant Enterococcus faecium ATCC 700221 assessed as bacterial growth inhibitions by CLSI protocol based microdilution method; format: functional
[5] = tested on: Bacillus subtilis; experiment: Antimicrobial activity against Bacillus subtilis ATCC 6623 assessed as bacterial growth inhibitions by CLSI protocol based microdilution method; format: functional
Summary of the method: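 Broth microdilution starting at 50 µg/ml with 2-fold serial dilutions; run in triplicate.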

[6] = tested on: Staphylococcus aureus; experiment: Antimicrobial activity against methicillin-susceptible Staphylococcus aureus ATCC 25923 assessed as bacterial growth inhibitions by CLSI protocol based microdilution method; format: functional
[7] = tested on: Staphylococcus aureus; experiment: Antimicrobial activity against methicillin-resistant Staphylococcus aureus ATCC 33591 assessed as bacterial growth inhibitions by CLSI protocol based microdilution method; format: functional
[8] = tested on: Staphylococcus epidermidis; experiment: Antimicrobial activity against methicillin-resistant Staphylococcus epidermidis ATCC 700296 assessed as bacterial growth inhibitions by CLSI protocol based microdilution method; format: functional
[9] = tested on: Enterococcus faecalis; experiment: Antimicrobial activity against vancomycin-susceptible Enterococcus faecalis ATCC 29212 assessed as bacterial growth inhibitions by CLSI protocol based microdilution method

SMILES	MIC [1] [µg/mL]	MIC [2] [µg/mL]	MIC [3] [µg/mL]	MIC [4] [µg/mL]	MIC [5] [µg/mL]	MIC [6] [µg/mL]	MIC [7] [µg/mL]	MIC [8] [µg/mL]	MIC [9] [µg/mL]
O=C(O)c1ccc(-n2cc(CNc3cc(F)c(C(F)(F)F)c(F)c3)c(-c3ccc(C(F)(F)F)cc3)n2)cc1	1.56 (≈ 2.88 µM)	1.56 (≈ 2.88 µM)	1.56 (≈ 2.88 µM)	6.25 (≈ 11.5 µM)	0.78 (≈ 1.44 µM)	1.56 (≈ 2.88 µM)	1.56 (≈ 2.88 µM)	3.12 (≈ 5.76 µM)	12.5 (≈ 23.1 µM)
O=C(O)c1ccc(-n2cc(CNc3cc(Cl)cc(C(F)(F)F)c3)c(-c3ccc(C(F)(F)F)cc3)n2)cc1	0.78 (≈ 1.44 µM)	0.78 (≈ 1.44 µM)	0.78 (≈ 1.44 µM)	0.78 (≈ 1.44 µM)	0.78 (≈ 1.44 µM)	0.78 (≈ 1.44 µM)	0.78 (≈ 1.44 µM)	1.56 (≈ 2.89 µM)	6.25 (≈ 11.6 µM)
O=C(O)c1ccc(-n2cc(CNc3ccc(F)c(Cl)c3)c(-c3ccc(C(F)(F)F)cc3)n2)cc1	0.78 (≈ 1.59 µM)	0.78 (≈ 1.59 µM)	1.56 (≈ 3.18 µM)	1.56 (≈ 3.18 µM)	0.78 (≈ 1.59 µM)	0.78 (≈ 1.59 µM)	0.78 (≈ 1.59 µM)	3.12 (≈ 6.37 µM)	6.25 (≈ 12.8 µM)
O=C(O)c1ccc(-n2cc(CNc3cccc(C(F)(F)F)c3)c(-c3ccc(C(F)(F)F)cc3)n2)cc1	1.56 (≈ 3.09 µM)	0.78 (≈ 1.54 µM)	0.38 (≈ 0.752 µM)	1.56 (≈ 3.09 µM)	0.78 (≈ 1.54 µM)	1.56 (≈ 3.09 µM)	0.78 (≈ 1.54 µM)	1.56 (≈ 3.09 µM)	6.25 (≈ 12.4 µM)
O=C(O)c1ccc(-n2cc(CNc3cccc(F)c3)c(-c3ccc(C(F)(F)F)cc3)n2)cc1	3.12 (≈ 6.85 µM)	3.12 (≈ 6.85 µM)	3.12 (≈ 6.85 µM)	6.25 (≈ 13.7 µM)	1.56 (≈ 3.43 µM)	3.12 (≈ 6.85 µM)	3.12 (≈ 6.85 µM)	6.25 (≈ 13.7 µM)	25 (≈ 54.9 µM)
O=C(O)c1ccc(-n2cc(CNc3cc(Br)cc(C(F)(F)F)c3)c(-c3ccc(C(F)(F)F)cc3)n2)cc1	0.78 (≈ 1.33 µM)	0.78 (≈ 1.33 µM)	0.78 (≈ 1.33 µM)	0.78 (≈ 1.33 µM)	0.78 (≈ 1.33 µM)	0.78 (≈ 1.33 µM)	3.12 (≈ 5.34 µM)	1.56 (≈ 2.67 µM)	0.78 (≈ 1.33 µM)
O=C(O)c1ccc(-n2cc(CNc3cc(C(F)(F)F)ccc3F)c(-c3ccc(C(F)(F)F)cc3)n2)cc1	0.78 (≈ 1.49 µM)	1.56 (≈ 2.98 µM)	0.78 (≈ 1.49 µM)	1.56 (≈ 2.98 µM)	0.78 (≈ 1.49 µM)	1.56 (≈ 2.98 µM)	0.78 (≈ 1.49 µM)	3.12 (≈ 5.96 µM)	6.25 (≈ 11.9 µM)
O=C(O)c1ccc(-n2cc(CNc3ccc(Br)c(C(F)(F)F)c3)c(-c3ccc(C(F)(F)F)cc3)n2)cc1	3.12 (≈ 5.34 µM)	3.12 (≈ 5.34 µM)	3.12 (≈ 5.34 µM)	0.78 (≈ 1.33 µM)	3.12 (≈ 5.34 µM)	3.12 (≈ 5.34 µM)	0.78 (≈ 1.33 µM)	12.5 (≈ 21.4 µM)	–
O=C(O)c1ccc(-n2cc(CNc3cc(F)c(C(F)(F)F)cc3F)c(-c3ccc(C(F)(F)F)cc3)n2)cc1	0.78 (≈ 1.44 µM)	0.78 (≈ 1.44 µM)	0.78 (≈ 1.44 µM)	0.78 (≈ 1.44 µM)	0.78 (≈ 1.44 µM)	0.78 (≈ 1.44 µM)	0.78 (≈ 1.44 µM)	–	1.56 (≈ 2.88 µM)
O=C(O)c1ccc(-n2cc(CNc3ccc(Br)c(Cl)c3F)c(-c3ccc(C(F)(F)F)cc3)n2)cc1	–	–	–	–	–	–	–	–	0.78 (≈ 1.37 µM)
O=C(O)c1ccc(-n2cc(CNc3cccc(Cl)c3F)c(-c3ccc(C(F)(F)F)cc3)n2)cc1	0.78 (≈ 1.59 µM)	1.56 (≈ 3.18 µM)	3.12 (≈ 6.37 µM)	0.78 (≈ 1.59 µM)	0.78 (≈ 1.59 µM)	1.56 (≈ 3.18 µM)	1.56 (≈ 3.18 µM)	–	–
O=C(O)c1ccc(-n2cc(CNc3ccc(F)c(F)c3)c(-c3ccc(C(F)(F)F)cc3)n2)cc1	1.56 (≈ 3.3 µM)	1.56 (≈ 3.3 µM)	0.78 (≈ 1.65 µM)	3.12 (≈ 6.59 µM)	–	1.56 (≈ 3.3 µM)	1.56 (≈ 3.3 µM)	6.25 (≈ 13.2 µM)	12.5 (≈ 26.4 µM)

From ChEMBL document CHEMBL4814057, “4-4-(Anilinomethyl)-3-[4-(trifluoromethyl)phenyl]-1H-pyrazol-1-ylbenzoic acid derivatives as potent anti-gram-positive bacterial agents” (Eur J Med Chem, 2021)
